ChEMBL document CHEMBL4823296, “NMR-Guided Design of Potent and Selective EphA4 Agonistic Ligands” (J Med Chem, 2021)
Converted amounts (≈) assume the structure as drawn. The source made the active and inactive calls. The calls are words filed in the database; no cut-off is given here. Non-standard residues stand in square brackets, D forms with d. Residues, ends and D or L forms follow the SMILES beside them. *: point of attachment. Cyclohexanoyl(1S,3S-3-NH2) = N[C@H]1CCC[C@H](C(=O)*)C1; Trp(5-OH) = N[C@@H](Cc1c[nH]c2ccc(O)cc12)C(=O)O; NH(4-morpholinophenyl) = c1cc(N2CCOCC2)ccc1N*; Bip = N[C@@H](Cc1ccc(-c2ccccc2)cc1)C(=O)O; hArg = N=C(N)NCCCC[C@H](N)C(=O)O

Legend:
[1] = target: Ephrin type-A receptor 4 (Mus musculus) (UniProt Q03137); test: Agonist activity at EphA4 in B6-Cg-Tg(Hlxb9-GFP)1Tmj/J (Hb9-GFP) mouse primary spinal cord motor neuron cells assessed as protein phosphorylation at […] residues at 1 to 10 uM incubated for 30 mins by Western blotting analysis; conditions: filed as agonist, dose 1-10 µM
Chain of Ephrin type-A receptor 4 (Mus musculus) (Q03137 whole entry, the tested form may be a part): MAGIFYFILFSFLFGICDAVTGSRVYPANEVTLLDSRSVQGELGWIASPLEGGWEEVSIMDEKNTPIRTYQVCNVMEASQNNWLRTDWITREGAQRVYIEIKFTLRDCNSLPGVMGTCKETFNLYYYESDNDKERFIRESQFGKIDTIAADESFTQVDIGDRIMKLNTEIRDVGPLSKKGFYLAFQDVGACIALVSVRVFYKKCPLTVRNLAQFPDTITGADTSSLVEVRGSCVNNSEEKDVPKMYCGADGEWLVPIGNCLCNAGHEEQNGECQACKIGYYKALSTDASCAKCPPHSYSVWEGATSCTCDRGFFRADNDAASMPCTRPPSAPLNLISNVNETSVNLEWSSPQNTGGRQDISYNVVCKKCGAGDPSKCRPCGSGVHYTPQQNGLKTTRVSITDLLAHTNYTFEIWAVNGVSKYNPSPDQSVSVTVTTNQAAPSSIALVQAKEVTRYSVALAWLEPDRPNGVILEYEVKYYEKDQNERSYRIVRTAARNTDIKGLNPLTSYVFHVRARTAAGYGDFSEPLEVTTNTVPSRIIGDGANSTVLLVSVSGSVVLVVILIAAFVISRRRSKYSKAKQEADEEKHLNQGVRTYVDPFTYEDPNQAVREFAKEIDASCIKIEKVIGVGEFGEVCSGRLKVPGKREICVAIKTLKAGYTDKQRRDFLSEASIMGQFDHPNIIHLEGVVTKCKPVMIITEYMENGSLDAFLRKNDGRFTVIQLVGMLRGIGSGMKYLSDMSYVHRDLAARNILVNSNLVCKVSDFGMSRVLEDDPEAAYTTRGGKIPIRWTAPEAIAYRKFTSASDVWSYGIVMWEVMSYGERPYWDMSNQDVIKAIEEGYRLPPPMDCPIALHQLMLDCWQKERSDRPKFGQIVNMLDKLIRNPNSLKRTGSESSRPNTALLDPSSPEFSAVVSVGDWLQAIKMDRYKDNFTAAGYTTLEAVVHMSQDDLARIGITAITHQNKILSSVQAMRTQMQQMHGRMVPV
Summary of the method: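 Hb9-GFP mouse motor neurons from P0–2 spinal cords (papain/DNase I dissociation, OptiPrep purification), plated on poly-D-lysine/laminin in Neurobasal/B27, then 5% horse serum plus CNTF; at 2 DIV treated 30 min at 37°C, 5% CO2/10% O2, at 1 or 10 μM; 0.1% DMSO, pre-clustered Fc and ephrinA1-Fc (2 μg/mL) controls. Lysates immunoprecipitated with anti-EphA4, blotted for phosphotyrosine, reprobed for EphA4; pEphA4/total EphA4 band density ratio; SEM, each experiment repeated 3 times.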

Ephrin type-A receptor 4 [2] = target: T1, Ephrin type-A receptor 4 (Homo sapiens, UniProt P54764); test: Displacement of EphrinA5 from N-terminal His tagged EphA4 LBD (unknown origin) (29 to 209 residues) expressed in Rosetta-Gami B(DE3) cells by 2D-[13C-1H] HSQC NMR spectroscopy; assay type: cell-based; conditions: filed as agonist
T1 sequence (P54764 whole entry, the tested form may be a part): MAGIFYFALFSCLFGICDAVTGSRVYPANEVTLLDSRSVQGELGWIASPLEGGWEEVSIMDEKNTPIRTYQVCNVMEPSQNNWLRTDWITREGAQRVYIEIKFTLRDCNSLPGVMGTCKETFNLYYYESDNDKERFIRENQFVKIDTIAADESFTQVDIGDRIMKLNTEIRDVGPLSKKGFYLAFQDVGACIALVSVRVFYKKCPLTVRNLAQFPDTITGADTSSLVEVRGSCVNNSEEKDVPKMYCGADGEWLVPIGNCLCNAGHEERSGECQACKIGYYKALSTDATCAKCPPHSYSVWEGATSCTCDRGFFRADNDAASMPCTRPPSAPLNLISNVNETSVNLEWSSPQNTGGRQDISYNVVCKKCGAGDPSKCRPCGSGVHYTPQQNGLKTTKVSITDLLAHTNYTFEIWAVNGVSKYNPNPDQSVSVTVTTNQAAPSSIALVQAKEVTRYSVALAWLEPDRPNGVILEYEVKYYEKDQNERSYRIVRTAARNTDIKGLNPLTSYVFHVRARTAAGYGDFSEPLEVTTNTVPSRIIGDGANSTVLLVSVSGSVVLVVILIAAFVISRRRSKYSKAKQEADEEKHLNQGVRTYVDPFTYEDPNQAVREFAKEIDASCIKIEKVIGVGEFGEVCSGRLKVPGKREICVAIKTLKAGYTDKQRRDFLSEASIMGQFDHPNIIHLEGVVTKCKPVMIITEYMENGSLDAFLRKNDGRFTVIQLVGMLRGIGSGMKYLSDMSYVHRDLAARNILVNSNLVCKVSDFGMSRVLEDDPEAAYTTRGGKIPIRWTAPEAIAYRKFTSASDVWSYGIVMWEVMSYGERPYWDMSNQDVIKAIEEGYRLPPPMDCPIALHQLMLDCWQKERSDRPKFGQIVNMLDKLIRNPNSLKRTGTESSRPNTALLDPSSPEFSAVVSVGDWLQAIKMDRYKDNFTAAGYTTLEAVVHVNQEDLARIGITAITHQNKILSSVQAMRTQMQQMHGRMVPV

[3] = target: Ephrin type-A receptor 4 (Mus musculus) (UniProt Q03137); test: Agonist activity at EphA4 in B6-Cg-Tg(Hlxb9-GFP)1Tmj/J (Hb9-GFP) mouse spinal cord motor neurons assessed as induction of growth cone collapse at 1 to 10 uM in presence of ephrin A1-Fc by rhodamine-coupled phalloidin dye based inverted fluorescent microscopic method; conditions: filed as agonist, dose 1-10 µM
Summary of the method: (§1)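 Primary Hb9-GFP mouse spinal cord motor neurons at 2 DIV treated as in receptor activation assay (30 min, 37°C), 1 or 10 μM, alone or with pre-clustered ephrinA1-Fc (2 μg/mL); 0.1% DMSO negative control. Fixed in 2% paraformaldehyde, F-actin stained with rhodamine-phalloidin, ChAT immunolabelled; 20× fluorescence imaging, percent collapsed growth cones, 100 images per group; SEM, n=4–6 coverslips.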

[4] = Aqueous solubility of compound; assay type: physicochemical; conditions: buffer
[5] = target: Ephrin type-A receptor 4 (Mus musculus) (UniProt Q03137); test: Agonist activity at EphA4 in B6-Cg-Tg(Hlxb9-GFP)1Tmj/J (Hb9-GFP) mouse spinal cord motor neurons assessed as induction of growth cone collapse at 1 to 10 uM by rhodamine-coupled phalloidin dye based inverted fluorescent microscopic method; conditions: filed as agonist, dose 1-10 µM; summary of the method: as §1
Ephrin type-A receptor 4 [6] = target: T1, Ephrin type-A receptor 4; test: Binding affinity to N-terminal His tagged EphA4 LBD (unknown origin) (29 to 209 residues) expressed in Rosetta-Gami B(DE3) cells by isothermal titration calorimetry
Neuron [7] = test: Cytoprotective activity against patient derived induced astrocyte-mediated B6-Cg-Tg(Hlxb9-GFP)1Tmj/J (Hb9-GFP) mouse motor neuron death at 10 uM measured after 3 days by imaging method; assay type: functional, tissue-based; conditions: time 3.0 day
Summary of the method: (§2)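 Patient fibroblast-derived NPCs differentiated 5 days into induced astrocytes (DMEM, 10% FBS, 0.2% N2), seeded 10,000 per well; 24 h later GFP+ (HB9 promoter) motor neurons sorted from mouse embryoid bodies added at 10,000 per well together with compound. Imaged up to 3 days; neurons with neurites >50 μm counted alive, normalized to healthy-control survival; at least 2 independent experiments.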

Ephrin type-A receptor 2 = Ephrin type-A receptor 2 (Homo sapiens, UniProt P29317); test: Binding affinity to N-terminal His tagged EphA2 LBD (27 to 200 residues) (unknown origin) expressed in Origami (DE3) cells by isothermal titration calorimetry
Chain of Ephrin type-A receptor 2 (P29317 whole entry, the tested form may be a part): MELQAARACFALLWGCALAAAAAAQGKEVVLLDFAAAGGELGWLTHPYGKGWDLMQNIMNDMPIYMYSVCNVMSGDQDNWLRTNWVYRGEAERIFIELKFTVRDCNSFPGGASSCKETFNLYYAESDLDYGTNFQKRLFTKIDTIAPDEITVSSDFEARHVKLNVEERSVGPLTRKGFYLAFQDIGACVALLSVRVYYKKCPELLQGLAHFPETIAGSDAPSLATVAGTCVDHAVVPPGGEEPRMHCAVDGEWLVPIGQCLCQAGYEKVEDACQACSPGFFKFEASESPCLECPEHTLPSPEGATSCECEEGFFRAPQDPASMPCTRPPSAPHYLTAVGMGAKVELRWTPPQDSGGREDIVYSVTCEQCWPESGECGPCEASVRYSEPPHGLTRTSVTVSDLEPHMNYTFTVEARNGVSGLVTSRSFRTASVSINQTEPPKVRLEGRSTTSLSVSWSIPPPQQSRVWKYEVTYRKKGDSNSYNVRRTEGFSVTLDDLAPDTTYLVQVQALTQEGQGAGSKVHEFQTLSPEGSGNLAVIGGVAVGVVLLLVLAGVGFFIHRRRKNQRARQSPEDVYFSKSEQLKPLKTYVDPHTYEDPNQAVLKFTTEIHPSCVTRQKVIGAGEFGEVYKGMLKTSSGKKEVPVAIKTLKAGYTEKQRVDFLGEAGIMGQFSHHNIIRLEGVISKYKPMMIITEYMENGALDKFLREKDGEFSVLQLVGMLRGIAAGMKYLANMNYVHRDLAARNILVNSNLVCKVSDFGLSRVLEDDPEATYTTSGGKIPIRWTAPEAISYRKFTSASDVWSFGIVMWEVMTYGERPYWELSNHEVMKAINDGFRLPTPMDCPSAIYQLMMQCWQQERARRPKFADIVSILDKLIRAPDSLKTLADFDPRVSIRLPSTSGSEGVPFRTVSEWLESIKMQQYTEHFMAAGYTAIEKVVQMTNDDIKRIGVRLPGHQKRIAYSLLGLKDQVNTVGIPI

Neuron [8] = test: Cytoprotective activity against patient derived induced astrocyte-mediated B6-Cg-Tg(Hlxb9-GFP)1Tmj/J (Hb9-GFP) mouse motor neuron death at 100 uM measured after 3 days by imaging method; assay type: functional, tissue-based; conditions: time 3.0 day; summary of the method: as §2

| Compound | Activity [1] | Activity (Ephrin type-A receptor 4 [2]) | Activity [3] | solubility [4] | Activity [5] | Kd (Ephrin type-A receptor 4 [6]) | Activity (Neuron [7]) | solubility ([4]; read-out: solubility) | Kd (Ephrin type-A receptor 2) | Activity (Neuron [8]) |
| --- | --- | --- | --- | --- | --- | --- | --- | --- | --- | --- |
| N=C(N)NCCCC[C@H](NC(=O)[C@H](Cc1ccc(-c2ccccc2)cc1)NC(=O)[C@H](Cc1c[nH]c2ccc(O)cc12)NC(=O)[C@H]1CCC[C@H](N)C1)C(=O)NCC(=O)Nc1ccc(N2CCOCC2)cc1 ({Cyclohexanoyl(1S,3S-3-NH2)}-[Trp(5-OH)][Bip][hArg]G-{NH(4-morpholinophenyl)}) | Active | Active | Active | > 50000 µM | Active | 113 nM | Active | – | – | – |
| COc1ccc2[nH]cc(CCNC(=O)[C@H](Cc3ccncc3)NC(=O)[C@H](Cc3ccc(Cl)cc3)NC(=O)[C@H](Cc3c[nH]c4ccc(O)cc34)NC(=O)CCCN)c2c1 | – | – | – | – | – | – | – | 100 µM (≈ 80.7 µg/mL) | Not Active | Active |
